# Measured values from ChEMBL document CHEMBL3853270, “Influence of Birch Bark Triterpenes on Keratinocytes and Fibroblasts from Diabetic and Nondiabetic Donors” (2016).
# Activity calls are given as the source filed them. No cut-off for these calls is given here.
# Tests used:
# Type in all cases: functional
# Fibroblast [1] = experiment: Effect on growth factor related gene expression in diabetic adult human primary fibroblasts assessed as GDF15 mRNA levels at 1.96 uM after 6 hrs by qPCR analysis
# Procedure, shortened: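 Primary human dermal fibroblasts (young or adult nondiabetic, adult diabetic donor) were treated for 6 h against a 0.1% DMSO solvent control. RNA from 320 000 cells per sample was measured by Fluidigm Biomark high-throughput qPCR. Values are fold change relative to solvent control, from four independent experiments, with SD. One-way ANOVA with Bonferroni post-test was applied.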
# [2] = Effect on wound healing activity in non-diabetic adult human primary keratinocytes assessed as upregulation of soluble E-selectin protein levels at 1.96 uM after 24 hrs by bead-based suspension array analysis; settings: Keratinocyte
# Fibroblast [3] = experiment: Effect on actin cytoskeleton in human non-diabetic primary fibroblasts assessed as formation of thin elongated cellular body at 10 nM after 2 hrs in presence of p-38 MAPK inhibitor LN 950 by rhodamine phalloidin-staining based fluorescence microscopic analysis
# Procedure, shortened: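 Subconfluent cells on glass coverslips, collagen type I coated for fibroblasts; keratinocytes starved 2 days before stimulation. Exposure 2 h, then rhodamine-phalloidin staining (1:25 in PBS) and fluorescence microscopy. Controls were DMSO as solvent and PDGF (fibroblasts) or CNF1 (keratinocytes). Where used, p38-MAPK inhibitor LN 950 (100 nM) was added 30 min beforehand.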
# Keratinocyte [4] = experiment: Effect on growth factor related gene expression in non-diabetic young human primary keratinocytes assessed as VEGFA mRNA levels at 9.81 uM after 6 hrs by qPCR analysis
# Procedure, shortened: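 Primary human keratinocytes (nondiabetic young or adult, diabetic adult donors) were exposed to compound for 6 h, with 0.1% DMSO as solvent control. Total RNA came from 400 000 cells per sample and was assayed on a Fluidigm Biomark high-throughput qPCR chip. Results are fold change vs solvent control, from 2−4 independent experiments on two donors per group, with SD. Groups were compared by one-way ANOVA with Bonferroni post-test.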
# Keratinocyte [5] = experiment: Effect on AQP3 mRNA expression levels in diabetic adult human primary keratinocytes at 9.81 uM after 6 hrs by qPCR analysis
# Procedure, shortened: (§1)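 Primary keratinocytes from nondiabetic young and adult and diabetic adult donors; 400 000 cells per sample, 6 h exposure at 1.96 or 9.81 μM. RNA extracted and read on a high-throughput qPCR chip. Results are fold change versus 0.1% DMSO solvent control from 5−7 independent experiments over two donors per group, SD, one-way ANOVA with Bonferroni post-test.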
# Keratinocyte [6] = experiment: Effect on pro-inflammatory related gene expression in non-diabetic young human primary keratinocytes assessed as TNF mRNA levels at 1.96 uM after 6 hrs by qPCR analysis
# Keratinocyte [7] = experiment: Effect on ECM related gene expression in non-diabetic adult human primary keratinocytes assessed as FBN1 mRNA levels at 1.96 uM after 6 hrs by qPCR analysis; procedure, shortened: as §1
# Keratinocyte [8] = experiment: Effect on cellular connection related gene expression in non-diabetic adult human primary keratinocytes assessed as GJB2 mRNA levels at 1.96 uM after 6 hrs by qPCR analysis
# Keratinocyte [9] = experiment: Effect on pro-inflammatory related gene expression in non-diabetic adult human primary keratinocytes assessed as TNF mRNA levels at 1.96 uM after 6 hrs by qPCR analysis
# Keratinocyte [10] = experiment: Effect on antioxidant related gene expression in non-diabetic adult human primary keratinocytes assessed as SOD2 mRNA levels at 9.81 uM after 6 hrs by qPCR analysis
# Fibroblast [11] = experiment: Effect on adhesion molecules related gene expression in non-diabetic adult human primary fibroblasts assessed as VCAM1 mRNA levels at 9.81 uM after 6 hrs by qPCR analysis
# Procedure, shortened: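 Dermal fibroblasts from nondiabetic adult and diabetic adult donors, exposed for 6 h at 1.96 or 9.81 μM. ICAM-1 and VCAM-1 mRNA measured by standard qRT-PCR, n = 3. Fold change versus 0.1% DMSO control, SD, one-way ANOVA with Bonferroni post-test.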
# Keratinocyte [12] = experiment: Effect on pro-inflammatory related gene expression in non-diabetic young human primary keratinocytes assessed as PTGS2 mRNA levels at 1.96 uM after 6 hrs by qPCR analysis
# Keratinocyte [13] = experiment: Effect on cellular connection related gene expression in non-diabetic adult human primary keratinocytes assessed as CLDN4 mRNA levels at 9.81 uM after 6 hrs by qPCR analysis
# Keratinocyte [14] = experiment: Effect on antiinflammatory related gene expression in non-diabetic adult human primary keratinocytes assessed as NFKBIA mRNA levels at 9.81 uM after 6 hrs by qPCR analysis; procedure, shortened: as §1
# Fibroblast [15] = experiment: Effect on MMP1 mRNA expression levels in non-diabetic adult human primary fibroblasts at 9.81 uM after 6 hrs by qPCR analysis
# Procedure, shortened: (§2)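 Primary dermal fibroblasts from one nondiabetic young, one nondiabetic adult and one diabetic adult donor; 320 000 cells per sample, 6 h at 1.96 or 9.81 μM. RNA measured on a high-throughput qPCR chip. Fold change versus 0.1% DMSO control, four independent experiments, SD, one-way ANOVA with Bonferroni post-test.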
# Keratinocyte [16] = experiment: Effect on pro-inflammatory related gene expression in non-diabetic adult human primary keratinocytes assessed as IL1B mRNA levels at 9.81 uM after 6 hrs by qPCR analysis
# Keratinocyte [17] = experiment: Effect on pro-inflammatory related gene expression in non-diabetic adult human primary keratinocytes assessed as IL1R1 mRNA levels at 9.81 uM after 6 hrs by qPCR analysis
# Keratinocyte [18] = experiment: Effect on chemokines related gene expression in non-diabetic adult human primary keratinocytes assessed as CXCL10 mRNA levels at 1.96 uM after 6 hrs by qPCR analysis
# Keratinocyte [19] = experiment: Effect on pro-inflammatory related gene expression in non-diabetic adult human primary keratinocytes assessed as PTGS2 mRNA levels at 9.81 uM after 6 hrs by qPCR analysis
# Keratinocyte [20] = experiment: Effect on chemokines related gene expression in non-diabetic adult human primary keratinocytes assessed as CXCL10 mRNA levels at 9.81 uM after 6 hrs by qPCR analysis
# Fibroblast [21] = experiment: Effect on pro-inflammatory related gene expression in non-diabetic young human primary fibroblasts assessed as IL6 mRNA levels at 1.96 uM after 6 hrs by qPCR analysis
# [22] = Effect on wound healing activity in diabetic adult human primary keratinocytes assessed as upregulation of MIF protein levels at 1.96 uM after 24 hrs by bead-based suspension array analysis; settings: Keratinocyte
# [23] = Effect on wound healing activity in diabetic adult human primary fibroblasts assessed as upregulation of RANTES protein levels at 1.96 uM after 24 hrs by bead-based suspension array analysis; settings: Fibroblast
# Fibroblast [24] = experiment: Effect on antioxidant related gene expression in diabetic adult human primary fibroblasts assessed as NFE2L2 mRNA levels at 1.96 uM after 6 hrs by qPCR analysis
# Fibroblast [25] = experiment: Effect on antiinflammatory related gene expression in diabetic adult human primary fibroblasts assessed as NFKBIA mRNA levels at 1.96 uM after 6 hrs by qPCR analysis; procedure, shortened: as §2
# Keratinocyte [26] = experiment: Effect on pro-inflammatory related gene expression in non-diabetic adult human primary keratinocytes assessed as IL1R1 mRNA levels at 1.96 uM after 6 hrs by qPCR analysis
# Keratinocyte [27] = experiment: Effect on AQP3 mRNA expression levels in diabetic adult human primary keratinocytes at 1.96 uM after 6 hrs by qPCR analysis; procedure, shortened: as §1
smiles,measurement,setting,value
C=C(C)[C@@H]1CC[C@]2(CO)CC[C@]3(C)[C@H](CC[C@@H]4[C@@]5(C)CC[C@H](O)C(C)(C)[C@@H]5CC[C@]43C)[C@@H]12 [BETULIN],fold change (FC),Fibroblast [1],2.4
same,Activity,[2],Active
same,Activity,Fibroblast [3],Active
same,fold change (FC),Keratinocyte [4],1.4
same,fold change (FC),Keratinocyte [5],0.8
same,fold change (FC),Keratinocyte [6],4.5
same,fold change (FC),Keratinocyte [7],0.9
same,fold change (FC),Keratinocyte [8],0.7
same,fold change (FC),Keratinocyte [9],3.8
same,fold change (FC),Keratinocyte [10],1.6
same,fold change (FC),Fibroblast [11],53.7
same,fold change (FC),Keratinocyte [12],1.4
same,fold change (FC),Keratinocyte [13],1.5
same,fold change (FC),Keratinocyte [14],1.9
same,fold change (FC),Fibroblast [15],2.3
same,fold change (FC),Keratinocyte [16],0.9
same,fold change (FC),Keratinocyte [17],0.9
same,fold change (FC),Keratinocyte [18],2.9
same,fold change (FC),Keratinocyte [19],1.3
same,fold change (FC),Keratinocyte [20],4.3
same,fold change (FC),Fibroblast [21],45
same,Activity,[22],Active
same,Activity,[23],Active
same,fold change (FC),Fibroblast [24],1.8
same,fold change (FC),Fibroblast [25],3.1
same,fold change (FC),Keratinocyte [26],0.7
same,fold change (FC),Keratinocyte [27],0.8
